Reference: ChEMBL document CHEMBL2029259, “Design, synthesis, and biological evaluation of novel conformationally constrained inhibitors targeting epidermal growth factor receptor threonine⁷⁹⁰ → methionine⁷⁹⁰ mutant” (J Med Chem, 2012)
Activity calls are given as the source filed them. The calls are words filed in the database; no cut-off is given here.

Assays:
[1] = biological target: T1, Epidermal growth factor receptor (Homo sapiens, UniProt P00533); test: Inhibition of EGFR after 1.5 hr by FRET assay
[2] = biological target: T2, Epidermal growth factor receptor (Homo sapiens, UniProt P00533, T790M); test: Inhibition of EGFR T790M mutant after 1.5 hr by FRET assay; type: protein assay
[3] = biological target: T3, Epidermal growth factor receptor (Homo sapiens, UniProt P00533, L858R); test: Inhibition of EGFR L858R mutant after 1.5 hr by FRET assay; type: protein assay
[4] = biological target: T4, Epidermal growth factor receptor (Homo sapiens, UniProt P00533, L861Q); test: Inhibition of EGFR L861Q mutant after 1.5 hr by FRET assay; type: protein assay
[5] = biological target: T5, Epidermal growth factor receptor (Homo sapiens, UniProt P00533, L858R/T790M); test: Inhibition of EGFR L858R/T790M mutant after 1.5 hr by FRET assay; type: protein assay
[6] = biological target: T1, Epidermal growth factor receptor; test: Binding affinity to EGFR
[7] = biological target: T2, Epidermal growth factor receptor; test: Binding affinity to EGFR T790M mutant
[8] = biological target: T3, Epidermal growth factor receptor; test: Binding affinity to EGFR L858R mutant
[9] = biological target: T4, Epidermal growth factor receptor; test: Binding affinity to EGFR L861Q mutant
[10] = biological target: T5, Epidermal growth factor receptor; test: Binding affinity to EGFR L858R/T790M mutant
[11] = biological target: Tyrosine-protein kinase Blk (Homo sapiens) (UniProt P51451); test: Binding affinity to BLK at 100 nM
[12] = biological target: Tyrosine-protein kinase BTK (Homo sapiens) (UniProt Q06187); test: Binding affinity to BTK at 100 nM
[13] = biological target: Receptor tyrosine-protein kinase erbB-2 (Homo sapiens) (UniProt P04626); test: Binding affinity to ErbB2 at 100 nM
[14] = biological target: Receptor tyrosine-protein kinase erbB-4 (Homo sapiens) (UniProt Q15303); test: Binding affinity to ErbB4 at 100 nM
[15] = biological target: Cyclin-G-associated kinase (Homo sapiens) (UniProt O14976); test: Binding affinity to GAK at 100 nM
[16] = biological target: Tyrosine-protein kinase TXK (Homo sapiens) (UniProt P42681); test: Binding affinity to TXK at 100 nM
[17] = test system: A549; test: Antiproliferative activity against human A549 cells expressing wild type EGFR coexpressing k-Ras mutant after 72 hrs by MTS assay; conditions: A549, 72 h
[18] = Antiproliferative activity against human HL7702 cells expressing wilt type EGFR after 72 hrs by MTS assay; conditions: L02, 72 h
[19] = test system: HCC827; test: Induction of Cell cycle arrest in human HCC827 cells harboring EGFR del E746-A750 mutant assessed as G1 phase cells after 24 hrs by flow cytometry assay; type: functional, cell-based
Outline: (§1)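 Cells in six-well plates serum-starved 24 h to synchronize in G0−G1, then treated at indicated concentrations for 24 h. Lightly trypsinized and cell-cycle distribution analysed by flow cytometry.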

[20] = test system: NCI-H1975; test: Induction of Cell cycle arrest in human NCI-H1975 cells harboring EGFR L858R/T790M mutant assessed as G1 phase cells after 24 hrs by flow cytometry assay; type: functional, cell-based; outline: as §1
[21] = test system: NCI-H1975; test: Antiproliferative activity against human NCI-H1975 cells harboring EGFR L858R/T790M mutant assessed as inhibition of colony formation after 9 days by crystal violet staining; type: functional, cell-based
Outline: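 H1975 cells seeded at 500 cells per 6-cm dish and grown 24 h, then treated at 0.1 to 10 nM. Medium with compound replaced every 3 days. After 9 days, fixed with 4% formaldehyde and stained with 0.2% crystal violet.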

[22] = Cytotoxicity against human HLF1 cells after 72 hrs by MTS assay; type: cell-based; conditions: hlf1, 72 h
Outline: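 MTS proliferation read-out at 490 nm after 72 h exposure, cell number set to give absorbance 1.3−2.2. Six concentrations, 0.1 nM to 10 μM, at least six parallels each, repeated at least four times. IC50 from nonlinear sigmoidal dose−response fit.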

[23] = test system: NCI-H1975; test: Antitumor activity against human NCI-H1975 cells xenografted in SCID mouse at 10 mg/kg, po administered qd for 14 days relative to control; type: functional, organism-based; parameters: dose 10 mg/kg
Outline: (§2)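 Six-week-old SCID mice inoculated s.c. in the right flank with H1975 cells (2 × 10⁶/mouse). At mean tumour volume 380−420 mm³ (10−12 days), randomized n = 6/group. Oral dosing daily for 14 days, 0.1 mL/20 g, vehicle as control. Tumours measured every other day by caliper, volume = W²(L/2). Body weight monitored. Significance p < 0.05 versus vehicle.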

[24] = test system: NCI-H1975; test: Antitumor activity against human NCI-H1975 cells xenografted in SCID mouse at 30 mg/kg, po administered qd for 14 days relative to control; type: functional, organism-based; parameters: dose 30 mg/kg; outline: as §2
[25] = Toxicity in SCID mouse assessed as mortality at 10 mg/kg, po administered qd for 14 days relative to control; type: organism-based; parameters: dose 10 mg/kg, route oral; conditions: in vivo, read-out: Activity
Outline: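 Six-week-old SCID mice bearing subcutaneous H1975 NSCLC xenografts (2 × 10⁶ cells, right flank) were randomized at 380−420 mm³ average tumour volume (10−12 days post implantation), n = 6/group. They were dosed orally once daily for 14 days with vehicle or compound (10 or 30 mg/kg; 0.1 mL/20 g body weight). Mortality and body weight were tracked during treatment against vehicle controls.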

[26] = test system: Mus musculus; test: Toxicity in SCID mouse assessed as weight loss at 10 mg/kg, po administered qd for 14 days relative to control; type: organism-based; parameters: dose 10 mg/kg, route oral; conditions: in vivo, 336 h; outline: as §2
[27] = test system: HCC827; test: Induction of apoptosis in human HCC827 cells harboring EGFR del E746-A750 mutant after 48 hrs by flow cytometry assay
[28] = test system: NCI-H1975; test: Induction of apoptosis in human NCI-H1975 cells harboring EGFR L858R/T790M mutant after 48 hrs by flow cytometry assay

T3 sequence (P00533 25-1210 L858R limits assumed): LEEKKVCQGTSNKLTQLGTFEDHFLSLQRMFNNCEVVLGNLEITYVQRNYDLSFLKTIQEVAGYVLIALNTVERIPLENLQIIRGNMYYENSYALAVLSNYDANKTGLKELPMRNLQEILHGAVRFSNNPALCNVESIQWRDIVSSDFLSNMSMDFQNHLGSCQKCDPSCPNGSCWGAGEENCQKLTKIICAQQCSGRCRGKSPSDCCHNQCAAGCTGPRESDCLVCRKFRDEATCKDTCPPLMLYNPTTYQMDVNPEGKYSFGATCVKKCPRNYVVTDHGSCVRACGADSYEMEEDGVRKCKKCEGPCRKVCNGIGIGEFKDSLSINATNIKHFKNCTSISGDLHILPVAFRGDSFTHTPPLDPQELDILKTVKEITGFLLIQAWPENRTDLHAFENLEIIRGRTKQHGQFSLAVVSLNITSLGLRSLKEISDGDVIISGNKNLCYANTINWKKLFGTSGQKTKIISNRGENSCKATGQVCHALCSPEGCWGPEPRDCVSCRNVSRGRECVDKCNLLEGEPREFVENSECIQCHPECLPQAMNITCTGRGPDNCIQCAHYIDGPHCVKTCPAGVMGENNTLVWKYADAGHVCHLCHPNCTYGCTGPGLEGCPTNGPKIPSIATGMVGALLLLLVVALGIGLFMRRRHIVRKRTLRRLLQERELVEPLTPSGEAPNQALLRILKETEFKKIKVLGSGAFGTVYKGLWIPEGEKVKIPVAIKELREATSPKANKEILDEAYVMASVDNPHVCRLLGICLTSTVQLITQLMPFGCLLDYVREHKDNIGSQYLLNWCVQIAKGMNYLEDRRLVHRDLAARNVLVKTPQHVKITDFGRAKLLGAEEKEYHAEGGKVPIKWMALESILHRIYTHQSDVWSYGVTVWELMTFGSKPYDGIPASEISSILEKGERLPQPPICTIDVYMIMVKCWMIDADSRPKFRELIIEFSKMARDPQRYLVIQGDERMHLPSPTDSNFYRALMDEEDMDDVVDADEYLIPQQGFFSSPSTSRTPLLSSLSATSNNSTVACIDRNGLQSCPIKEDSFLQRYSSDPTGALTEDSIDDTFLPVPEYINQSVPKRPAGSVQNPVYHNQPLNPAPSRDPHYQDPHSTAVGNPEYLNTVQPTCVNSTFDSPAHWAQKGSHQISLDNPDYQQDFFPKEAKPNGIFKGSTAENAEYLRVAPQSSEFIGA
T1 sequence (P00533 whole entry): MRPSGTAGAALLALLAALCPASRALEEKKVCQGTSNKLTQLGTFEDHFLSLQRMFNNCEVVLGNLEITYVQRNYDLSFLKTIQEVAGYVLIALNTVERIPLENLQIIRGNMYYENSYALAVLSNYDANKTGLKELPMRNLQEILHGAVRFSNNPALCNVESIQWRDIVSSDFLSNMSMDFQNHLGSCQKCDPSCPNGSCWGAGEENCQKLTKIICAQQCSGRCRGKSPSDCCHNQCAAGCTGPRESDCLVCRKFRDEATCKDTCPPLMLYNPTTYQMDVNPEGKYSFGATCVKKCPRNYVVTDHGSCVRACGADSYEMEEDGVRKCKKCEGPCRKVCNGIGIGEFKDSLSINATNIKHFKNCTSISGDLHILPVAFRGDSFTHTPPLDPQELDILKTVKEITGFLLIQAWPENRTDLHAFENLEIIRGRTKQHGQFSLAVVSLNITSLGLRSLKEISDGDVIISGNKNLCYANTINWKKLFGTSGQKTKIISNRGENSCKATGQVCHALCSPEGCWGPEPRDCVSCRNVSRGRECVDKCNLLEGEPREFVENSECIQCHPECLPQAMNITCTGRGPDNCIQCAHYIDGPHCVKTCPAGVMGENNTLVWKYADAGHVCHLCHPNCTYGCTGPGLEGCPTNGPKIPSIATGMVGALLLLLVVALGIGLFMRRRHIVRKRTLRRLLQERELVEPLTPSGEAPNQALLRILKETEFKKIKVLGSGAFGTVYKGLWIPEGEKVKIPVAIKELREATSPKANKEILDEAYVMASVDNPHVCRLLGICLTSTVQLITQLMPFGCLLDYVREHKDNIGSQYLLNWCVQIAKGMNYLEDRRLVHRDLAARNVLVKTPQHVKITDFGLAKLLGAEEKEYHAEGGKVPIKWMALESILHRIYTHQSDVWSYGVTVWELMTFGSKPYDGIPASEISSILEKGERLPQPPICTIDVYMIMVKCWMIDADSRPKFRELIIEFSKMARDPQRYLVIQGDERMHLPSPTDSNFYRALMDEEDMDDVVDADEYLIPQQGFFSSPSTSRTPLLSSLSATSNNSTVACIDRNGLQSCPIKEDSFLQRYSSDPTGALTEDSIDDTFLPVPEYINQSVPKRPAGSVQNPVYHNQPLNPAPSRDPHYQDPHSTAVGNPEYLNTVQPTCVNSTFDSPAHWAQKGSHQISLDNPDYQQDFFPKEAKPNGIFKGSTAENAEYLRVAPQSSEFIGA
T2 sequence (P00533 25-1210 T790M limits assumed): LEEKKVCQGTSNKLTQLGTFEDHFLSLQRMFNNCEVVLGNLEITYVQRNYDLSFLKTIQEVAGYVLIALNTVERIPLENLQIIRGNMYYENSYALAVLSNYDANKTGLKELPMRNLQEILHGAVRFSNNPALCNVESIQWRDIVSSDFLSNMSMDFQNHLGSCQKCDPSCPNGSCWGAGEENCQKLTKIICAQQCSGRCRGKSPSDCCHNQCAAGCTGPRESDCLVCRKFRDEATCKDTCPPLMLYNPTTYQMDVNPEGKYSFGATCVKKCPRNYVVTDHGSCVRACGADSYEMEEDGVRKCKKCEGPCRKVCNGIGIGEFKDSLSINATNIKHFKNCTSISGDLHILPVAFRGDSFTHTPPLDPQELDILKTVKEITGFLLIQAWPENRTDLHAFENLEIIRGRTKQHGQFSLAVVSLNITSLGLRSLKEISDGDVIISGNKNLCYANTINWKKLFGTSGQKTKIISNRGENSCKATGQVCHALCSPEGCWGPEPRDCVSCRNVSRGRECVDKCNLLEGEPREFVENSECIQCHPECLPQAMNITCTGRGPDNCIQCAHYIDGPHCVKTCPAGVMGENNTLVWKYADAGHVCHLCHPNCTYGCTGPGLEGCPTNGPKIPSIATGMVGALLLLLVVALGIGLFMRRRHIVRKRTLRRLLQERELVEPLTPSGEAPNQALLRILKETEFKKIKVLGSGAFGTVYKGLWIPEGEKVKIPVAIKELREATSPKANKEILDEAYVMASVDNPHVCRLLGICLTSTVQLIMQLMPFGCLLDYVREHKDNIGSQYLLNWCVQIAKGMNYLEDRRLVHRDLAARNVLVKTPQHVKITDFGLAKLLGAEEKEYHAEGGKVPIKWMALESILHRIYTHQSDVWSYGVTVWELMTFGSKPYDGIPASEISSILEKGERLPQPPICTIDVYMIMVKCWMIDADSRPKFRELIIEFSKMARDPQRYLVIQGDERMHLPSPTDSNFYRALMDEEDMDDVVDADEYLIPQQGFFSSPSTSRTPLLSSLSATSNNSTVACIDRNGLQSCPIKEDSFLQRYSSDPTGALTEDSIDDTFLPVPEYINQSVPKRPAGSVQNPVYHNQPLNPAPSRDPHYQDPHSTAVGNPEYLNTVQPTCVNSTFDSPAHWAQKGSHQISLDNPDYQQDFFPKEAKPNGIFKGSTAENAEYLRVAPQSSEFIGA
T5 sequence (P00533 25-1210 T790M/L858R limits assumed): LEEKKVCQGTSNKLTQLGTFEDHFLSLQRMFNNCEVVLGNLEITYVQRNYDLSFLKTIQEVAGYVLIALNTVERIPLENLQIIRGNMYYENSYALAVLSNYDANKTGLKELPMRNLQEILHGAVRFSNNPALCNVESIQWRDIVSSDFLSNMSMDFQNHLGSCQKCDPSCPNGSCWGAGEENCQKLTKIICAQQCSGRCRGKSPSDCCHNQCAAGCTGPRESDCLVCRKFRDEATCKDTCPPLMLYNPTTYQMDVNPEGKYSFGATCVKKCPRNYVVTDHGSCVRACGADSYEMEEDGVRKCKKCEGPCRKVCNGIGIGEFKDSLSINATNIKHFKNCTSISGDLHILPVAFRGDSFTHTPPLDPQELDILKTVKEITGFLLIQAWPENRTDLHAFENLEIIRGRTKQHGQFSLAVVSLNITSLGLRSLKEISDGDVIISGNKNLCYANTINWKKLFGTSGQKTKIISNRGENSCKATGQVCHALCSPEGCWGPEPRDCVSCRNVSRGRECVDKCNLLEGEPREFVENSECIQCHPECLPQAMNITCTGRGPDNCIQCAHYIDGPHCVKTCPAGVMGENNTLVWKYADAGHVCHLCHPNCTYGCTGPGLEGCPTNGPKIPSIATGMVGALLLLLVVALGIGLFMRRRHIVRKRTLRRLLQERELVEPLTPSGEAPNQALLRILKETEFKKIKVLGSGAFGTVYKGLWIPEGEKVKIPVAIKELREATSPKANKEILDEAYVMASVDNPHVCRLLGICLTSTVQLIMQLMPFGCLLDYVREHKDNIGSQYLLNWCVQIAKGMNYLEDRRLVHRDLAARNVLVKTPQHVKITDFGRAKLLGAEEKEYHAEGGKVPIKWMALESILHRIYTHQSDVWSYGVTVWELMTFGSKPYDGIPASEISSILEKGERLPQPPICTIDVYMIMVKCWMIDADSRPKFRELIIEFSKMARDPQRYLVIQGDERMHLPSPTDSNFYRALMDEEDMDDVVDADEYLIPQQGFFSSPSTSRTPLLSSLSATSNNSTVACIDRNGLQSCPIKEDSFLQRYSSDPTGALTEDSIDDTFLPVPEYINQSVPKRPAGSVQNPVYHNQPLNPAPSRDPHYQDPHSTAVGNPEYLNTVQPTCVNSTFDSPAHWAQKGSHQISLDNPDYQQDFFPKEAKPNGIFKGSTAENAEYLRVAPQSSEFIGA

SMILES: C=CC(=O)Nc1cccc(N2C(=O)N(Cc3ccccc3)Cc3cnc(Nc4ccc(N5CCN(C)CC5)cc4OC)nc32)c1
- IC50 [1]: 0.29 nM
- IC50 [2]: 0.67 nM
- IC50 [3]: 0.38 nM
- IC50 [4]: 0.72 nM
- IC50 [5]: 0.93 nM
- Kd [6]: 1.2 nM
- Kd [7]: 0.29 nM
- Kd [8]: 1.3 nM
- Kd [9]: 0.68 nM
- Kd [10]: 0.3 nM
- Activity [11]: Active
- Activity [12]: Active
- Activity [13]: Active
- Activity [14]: Active
- Activity [15]: Active
- Activity [16]: Active
- IC50 [17]: 2660 nM
- IC50 [18]: 2390 nM
- Activity [19]: Active
- Activity [20]: Active
- inhibition [21]: Dose-dependent effect
- Activity [22]: Non-toxic
- Activity [23]: inactive
- Activity [24]: Active
- mortality at 336 h [25]: < 5%
- Activity [26]: < 5%
- Activity [27]: Active
- Activity [28]: Active
